From ChEMBL document CHEMBL1130172, “Discovery of a novel class of substituted pyrrolooctahydroisoquinolines as potent and selective delta opioid agonists, based on an extension of the message-address concept” (J Med Chem, 1997) come the findings set out here.

As usually defined, the IC50 is the concentration that inhibits the measured activity by half. A word on the Ki: it is a measure of affinity in units of concentration, obtained from inhibition or displacement. Lower therefore signals a stronger hold on the target.

Structures are written as SMILES.

Test [1] concerns Mus musculus. Put plainly: Antinociceptive activity in mouse abdominal constriction test after intracerebroventricular administration. The test is classed as functional, Abdomen. In outline: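 Male Swiss mice (20-35 g); drug given icv by needle through the skull 1.5 mm right of bregma on the coronal suture (3.5 mm protrusion), 5 min before ip phenyl-p-benzoquinone (2 mg/kg, 10 mL/kg, at 37 °C).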

The target of test [2] is T1, Delta-type opioid receptor (Mus musculus, UniProt P32300). Put plainly: In vitro agonist activity for Opioid receptor delta 1 was determined in a mouse vas deferens assay. It counts as functional, tissue-based.
T1 sequence (P32300 whole entry): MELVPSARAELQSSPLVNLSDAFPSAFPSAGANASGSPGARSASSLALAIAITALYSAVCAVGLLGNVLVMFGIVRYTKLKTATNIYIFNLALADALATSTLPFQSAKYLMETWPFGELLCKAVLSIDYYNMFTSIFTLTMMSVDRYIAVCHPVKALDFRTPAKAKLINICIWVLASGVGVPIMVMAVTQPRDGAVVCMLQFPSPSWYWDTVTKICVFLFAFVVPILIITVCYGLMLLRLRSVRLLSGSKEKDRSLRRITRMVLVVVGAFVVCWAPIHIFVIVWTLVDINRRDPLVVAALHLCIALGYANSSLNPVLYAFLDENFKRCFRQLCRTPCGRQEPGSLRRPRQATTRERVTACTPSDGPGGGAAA
The target of test [3] is Mu-type opioid receptor (Mus musculus, UniProt P42866). Put plainly: Binding affinity against Opioid receptor mu 1 using [3H][D-Ala2, MePhe4, Gly-ol5]-enkephalin as radioligand. In outline:
(§1)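 Whole-brain (minus cerebellum) membranes from male CD-1 mice in 50 mM Tris-HCl pH 7.4, preincubated 45 min at 37 °C. μ labelled with 0.7 nM [3H]DAMGO, κ with 1.2 nM [3H]U69593 (PEI-presoaked filters); 50 min at 25 °C in triplicate; nonspecific with 10 μM naloxone. IC50 by nonlinear regression, Ki by Cheng–Prusoff; mean ± SEM, n=3 unless stated.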

The target of test [4] is T1, Delta-type opioid receptor. Put plainly: In vitro antagonist activity against Opioid receptor delta 1 in the presence of 30 nM naltrindole, in a mouse vas deferens assay. It counts as functional, tissue-based.
Test [5] deals with Kappa-type opioid receptor (Mus musculus, UniProt P33534). Put plainly: Binding affinity against Opioid receptor kappa 1 using [3H]-U-69,593 as radioligand. The gist of the method:
as §1

Test [6] concerns the target T1, Delta-type opioid receptor. Put plainly: Binding affinity against Opioid receptor delta 1 using [3H][D-Ala2, D-Leu5]-enkephalin as radioligand.
The species entered for test [7] is Mus musculus. Put plainly: Selectivity ratio of the affinity for kappa and delta opioid receptors (Ki kappa/Ki delta). In outline:
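Ratios of Ki values: δ Ki from [3H]DADLE (1 nM) on NG108-15 membranes; μ Ki from [3H]DAMGO (0.7 nM) and κ Ki from [3H]U69593 (1.2 nM) on mouse brain membranes; all 25 °C competition assays with Ki derived by Cheng–Prusoff.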

Test [8] has as its target T1, Delta-type opioid receptor. Put plainly: Inv itro antagonist activity against Opioid receptor delta 1 in the presence of 30 nM naltrindole, in a mouse vas deferens assay. The test is classed as functional, tissue-based. In outline: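 Isolated vasa deferentia from CD-1 mice (25–35 g) held in Mg2+-free Krebs buffer, oxygenated with 95% O2/5% CO2, at 37 °C. Electrical field stimulation: 50 ms trains of 2 ms pulses at 50 Hz, 60–70 V maximal, trains at 0.1 Hz. Agonist concentration–response curves built cumulatively in the presence of 30 nM naltrindole.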

Chain of Mu-type opioid receptor (P42866 whole entry): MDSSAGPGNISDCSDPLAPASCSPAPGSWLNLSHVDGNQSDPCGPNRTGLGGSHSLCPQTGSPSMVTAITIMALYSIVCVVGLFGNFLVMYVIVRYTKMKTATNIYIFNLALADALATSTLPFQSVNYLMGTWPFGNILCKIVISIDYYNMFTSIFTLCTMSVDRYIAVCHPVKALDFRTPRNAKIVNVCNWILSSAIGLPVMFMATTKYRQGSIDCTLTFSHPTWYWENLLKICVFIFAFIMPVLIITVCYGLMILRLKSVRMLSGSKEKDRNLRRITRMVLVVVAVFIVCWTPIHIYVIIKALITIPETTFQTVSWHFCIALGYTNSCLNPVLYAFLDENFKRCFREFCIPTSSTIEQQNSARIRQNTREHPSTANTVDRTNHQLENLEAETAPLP
Chain of Kappa-type opioid receptor (P33534 whole entry): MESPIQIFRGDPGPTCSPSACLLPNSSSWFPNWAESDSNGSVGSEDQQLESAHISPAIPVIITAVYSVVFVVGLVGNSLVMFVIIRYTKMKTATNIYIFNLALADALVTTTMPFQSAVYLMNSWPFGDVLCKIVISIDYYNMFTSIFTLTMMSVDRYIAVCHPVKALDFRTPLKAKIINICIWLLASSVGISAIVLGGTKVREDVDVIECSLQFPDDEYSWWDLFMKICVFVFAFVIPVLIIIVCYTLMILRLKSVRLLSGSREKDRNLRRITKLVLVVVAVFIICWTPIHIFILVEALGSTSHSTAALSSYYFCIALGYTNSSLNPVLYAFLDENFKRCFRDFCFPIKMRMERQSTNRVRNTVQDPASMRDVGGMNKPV

`CCN1CC[C@]2(c3cccc(O)c3)Cc3[nH]c(C(=O)N(CC)CC)c(C)c3C[C@H]2C1` (racemic) [listing 1 of 2 here]: the ED50 in test [1] came out at 1.6 ug mouse-1. The IC50 in test [2] is 34 nM; in test [4], 330 nM. The inhibition constant Ki in test [3] turned out to be 407 nM; in test [5], 1300 nM; in test [6], 1.9 nM.

For `CCN1CC[C@]2(c3cccc(O)c3)Cc3[nH]c4ccccc4c3C[C@H]2C1` (racemic) [listing 1 of 2 here], the Ki in test [3] was found to be 2090 nM; in test [5], 334 nM; in test [6] it was 7.1 nM.

In the case of `CCN(CC)C(=O)c1[nH]c2c(c1C)C[C@H]1CN(C)CC[C@]1(c1cccc(O)c1)C2` (racemic), the Selectivity ratio in test [7] was 240. Besides, the results for the Ki in test [3], in test [5] and in test [6] were 93 nM, 500 nM and 2.1 nM, respectively.

As for `CCN(CC)C(=O)c1[nH]c2c(c1C)C[C@H]1CN(CC3CC3)CC[C@]1(c1cccc(O)c1)C2` (racemic), the Selectivity ratio in test [7] was determined as 37. The Ki stood at 14.1 nM in test [3], 63.1 nM in test [5] and 1.7 nM in test [6].

On to `CCN1CC[C@]2(c3cccc(O)c3)Cc3[nH]c(C(=O)N(CC)CC)c(C)c3C[C@H]2C1` (racemic) [listing 2 of 2 here], for which the Selectivity ratio in test [7] was 690.

Take `CCN1CC[C@]2(c3cccc(O)c3)Cc3[nH]c4ccccc4c3C[C@H]2C1` (racemic) [listing 2 of 2 here]: in test [7], the Selectivity ratio is 50.

Take `CCN1CC[C@]2(c3cccc(O)c3)Cc3[nH]c4ccccc4c3C[C@H]2C1` (stereo in doubt; (+)-3) [listing 1 of 2 here]: the Ki came to 2620 nM in test [3], 771 nM in test [5] and 2.2 nM in test [6].

Regarding `CCN1CC[C@]2(c3cccc(O)c3)Cc3[nH]c4ccccc4c3C[C@H]2C1` (stereo in doubt; (+)-3) [listing 2 of 2 here], the Selectivity ratio in test [7] is 350.

In the case of `CCN1CC[C@]2(c3cccc(O)c3)Cc3[nH]c(C(=O)N(CC)CC)c(C)c3C[C@H]2C1` (stereo in doubt; (+)-5b) [listing 1 of 2 here], the Ki in test [3] was more than 5000 nM; in test [5], 6000 nM; in test [6], 3540 nM.

Turning to `CCN1CC[C@]2(c3cccc(O)c3)Cc3[nH]c(C(=O)N(CC)CC)c(C)c3C[C@H]2C1` (stereo in doubt; (+)-5b) [listing 2 of 2 here], in test [7], the Selectivity ratio came to 2.

As to `CCN1CC[C@]2(c3cccc(O)c3)Cc3[nH]c4ccccc4c3C[C@H]2C1` (stereo in doubt; (-)-3) [listing 1 of 2 here], the Ki turned out to be 1630 nM in test [3], 167 nM in test [5] and 1970 nM in test [6].

On to `CCN1CC[C@]2(c3cccc(O)c3)Cc3[nH]c4ccccc4c3C[C@H]2C1` (stereo in doubt; (-)-3) [listing 2 of 2 here], for which the Selectivity ratio in test [7] worked out at 0.1.

For `CCN1CC[C@]2(c3cccc(O)c3)Cc3[nH]c(C(=O)N(CC)CC)c(C)c3C[C@H]2C1` (stereo in doubt; (-)-5b) [listing 1 of 2 here], the IC50 in test [8] stood at 462 nM; in test [2] it was 26 nM. Also, the Ki in test [3] worked out at 129 nM; in test [5], 1340 nM; in test [6], 0.9 nM.

On to `CCN1CC[C@]2(c3cccc(O)c3)Cc3[nH]c(C(=O)N(CC)CC)c(C)c3C[C@H]2C1` (stereo in doubt; (-)-5b) [listing 2 of 2 here], for which, in test [7], the Selectivity ratio was found to be 1480.

On to `Oc1ccc2c3c1O[C@H]1c4[nH]c5ccccc5c4C[C@@]4(O)[C@@H](C2)N(CC2CC2)CC[C@]314` [NALTRINDOLE], for which the Selectivity ratio in test [7] amounted to 20. Besides, the Ki turned out to be 15 nM in test [3], 9.5 nM in test [5] and 0.5 nM in test [6].

`CN1CC[C@]23c4c5ccc(O)c4O[C@H]2c2[nH]c4ccccc4c2C[C@@]3(O)[C@H]1C5` [OXYMORPHINDOLE]: the Selectivity ratio in test [7] was 90. Further, the Ki amounted to 661 nM in test [3], 77 nM in test [5] and 0.8 nM in test [6].

Turning to `C=CCN1C[C@H](C)N([C@H](c2ccc(C(=O)N(CC)CC)cc2)c2cccc(OC)c2)C[C@H]1C` [SNC-80], the results for the Ki in test [3] and in test [5] were 1300 nM and 1350 nM, respectively.
